Screening data as filed in PubChem BioAssay.
Most compounds without a hit are left out; they make up all but 5.4% or so of the library.
tolC growth inh: growth inhibitors of E. coli tolC mutant, primary screen, strain BW25113 ΔtolC::kan, 384-well; AID 573, 2007; OD615; growth inhibition, % at 10 µM (by protocol); 2.2% of 65,000 active;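 active means growth inhibition at or above a cutoff equal to the mean over every tested compound plus 3 SD, cut at about 60% in these data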;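 further: growth measured after 20 h incubation at 37 °C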
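Test system: E. coli BW25113 ΔtolC::kan bacteria; incubation: 37 °C, 20 h exposure; medium: LB broth supplemented with 50 µg/mL kanamycin; read-out basis: percent growth inhibition; signal: A615 absorbance measurement; compound: 10 µM final, single dose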
PostGolgi yeast: phenotypic screen on post-Golgi transport, primary screen. inhibition, % at 10 µM. post-Golgi transport phenotypic cell assay. 0.9% of 98,000 active;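 further: yeast cells grown in 1536-well plates; yeast grown about 18 h at 30C before absorbance read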
PostGolgi ctrl: growth inhibition of yeast control strain, primary screen, counter-screen for post-Golgi transport modulator project; efflux-deficient yeast background strain, growth absorbance A615, 16 h; inhibition, % at 10 µM; 5% of 98,000 active; AID 738, 2007
PLAP activator: PLAP enzyme activators, biochemical, luminescence, HTS. purified PLAP enzyme, luminescent substrate read-out; active compounds read high. 1.2% of 96,000 active. Alkaline phosphatase, placental type (Homo sapiens), P05187. activation fold at 20 µM; in the data active means activation fold above about 2
Target sequence (P05187 whole entry, looked up): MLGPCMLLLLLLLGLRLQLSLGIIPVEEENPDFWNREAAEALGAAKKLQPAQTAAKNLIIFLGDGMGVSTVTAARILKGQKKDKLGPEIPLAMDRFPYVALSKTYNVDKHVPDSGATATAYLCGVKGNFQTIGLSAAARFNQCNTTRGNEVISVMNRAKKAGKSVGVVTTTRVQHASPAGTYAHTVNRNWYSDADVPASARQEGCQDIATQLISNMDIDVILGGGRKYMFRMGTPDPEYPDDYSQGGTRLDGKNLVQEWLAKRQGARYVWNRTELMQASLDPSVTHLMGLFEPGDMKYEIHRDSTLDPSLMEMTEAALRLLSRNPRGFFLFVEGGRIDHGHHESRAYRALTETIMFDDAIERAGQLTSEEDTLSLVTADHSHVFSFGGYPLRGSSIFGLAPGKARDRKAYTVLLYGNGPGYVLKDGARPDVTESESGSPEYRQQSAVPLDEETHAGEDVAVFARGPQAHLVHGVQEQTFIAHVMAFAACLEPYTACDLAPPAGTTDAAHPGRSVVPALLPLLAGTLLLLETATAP
Ecoli WT expand: growth inhibitors of wild-type E. coli, primary screen, strain BW25113, expanded library, OD600; OD600 absorbance; growth inhibition, % at 100 µM; 0.15% of 98,000 active; AID 710, 2007;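 active means growth inhibition above about 50% at one test dose, limit read from the data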;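 further: growth measured after 20 h incubation at 37 °C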
HePTP inhibitor: inhibitors of human HePTP phosphatase, primary screen, biochemical, absorbance, leukemia target. AID 521, 2006. 0.64% of 110,000 active. Tyrosine-protein phosphatase non-receptor type 7 (Homo sapiens), P35236. recombinant HePTP phosphatase activity, OD absorbance. inhibition, % at 20 µM; in the data active means inhibition above about 50%
Each line names hits and unclear results; the compound was inactive in the other large screens. Unless noted, no stated cut-off is given here; in the data, active means inhibition above about 30%; inactive means the rest.

O=S(=O)(Cc1ccccc1)Nc1ccccn1	none (no result: tolC growth inh, PostGolgi yeast, PostGolgi ctrl, PLAP activator, Ecoli WT expand)
CN(C)C(=O)c1ccccc1Sc1cc(Cl)ccc1Cl	PostGolgi ctrl 35 (no result: tolC growth inh, HePTP inhibitor)
CCOC(=O)c1c(CN2CCN(Cc3ccccc3)CC2)n(C)c2cc(Br)c(OC)cc12	PostGolgi ctrl 73 (no result: tolC growth inh, HePTP inhibitor)
CCc1cccc(NC(=O)CS(=O)Cc2nc(-c3ccc(C)cc3)oc2C)c1 (stereo not drawn)	PostGolgi ctrl 34
CC1(C)C(C=C(Cl)Cl)C1C(=O)N1CCN(c2ccccc2)CC1 (stereo not drawn)	PostGolgi ctrl 70
CCC1CCCCN1c1nc(-c2ccncc2)nc2ccccc12 (stereo not drawn)	PostGolgi ctrl 75
C/C(CC(=O)Nc1cccc2c1CCCC2)=N\NC(=O)c1ccccc1N	PostGolgi ctrl 32 (no result: tolC growth inh, HePTP inhibitor)
O=c1oc2c(CN3CCCCC3)c(O)ccc2cc1-c1nc2ccccc2[nH]1	PLAP activator 2.2 (no result: PostGolgi yeast, PostGolgi ctrl, Ecoli WT expand)
O=C(Cc1ccc(Nc2nc3ccc(Br)cc3[nH]2)cc1)NCCc1cccs1	none (no result: tolC growth inh, HePTP inhibitor)
CC1CCCCN1c1nc(-c2ccncc2)nc2ccccc12 (stereo not drawn)	tolC growth inh 100, PostGolgi ctrl 73
Cc1ccc(-c2cc(C(=O)NCc3ccc4c(c3)OCO4)[nH]n2)c(O)c1C	PostGolgi ctrl 31
Cc1ccc(CN2CCSc3ccc(C(=O)N4CCN(c5ncccn5)CC4)cc32)cc1	tolC growth inh 68.5, PostGolgi ctrl 64.4
Cc1cc(C)c2cc(C(O)c3nnnn3Cc3ccccc3)c(=O)[nH]c2c1 (stereo not drawn)	none
O=C(COC(=O)c1cccs1)NCc1ccc2c(c1)OCO2	none
Cc1ccc(S(=O)(=O)NC(CC(C)C)C(=O)Nc2nccs2)cc1 (stereo not drawn)	PLAP activator 2.2 (no result: tolC growth inh, HePTP inhibitor)
COC(=O)C1=NN(C(=O)c2cccc([N+](=O)[O-])c2)C(O)(c2ccccc2)C1 (stereo not drawn)	HePTP inhibitor 103.9 (no result: tolC growth inh, PostGolgi yeast, PostGolgi ctrl, PLAP activator, Ecoli WT expand)
COc1ccc(N2C(=O)CC(N3CCN(C(c4ccccc4)c4ccc(Cl)cc4)CC3)C2=O)cc1 (stereo not drawn)	HePTP inhibitor 105 (no result: tolC growth inh, PostGolgi yeast, PostGolgi ctrl, PLAP activator, Ecoli WT expand)
CN(C)C(=O)c1ccccc1Sc1ccc(Cl)cc1Cl	none (no result: tolC growth inh, HePTP inhibitor)
COc1ccc(C(=O)CSc2nnc(CNc3ccc(C)cc3C)n2Cc2ccco2)cc1	none
O=C1CCC(/C=C/c2ccccc2)=NN1Cc1ccc(Cl)c(Cl)c1	PostGolgi ctrl 60 (no result: tolC growth inh, HePTP inhibitor)
O=C(NC1CCCC1)c1ccc(S(=O)(=O)N2CCOCC2)cc1	none (no result: tolC growth inh, HePTP inhibitor)
CC(C)(C)NC(=O)c1ccc(COc2ccccc2Br)o1	PostGolgi ctrl 33
O=c1c(Cl)c(Cl)cnn1Cc1ccccc1Cl	none (no result: tolC growth inh, PostGolgi yeast, PostGolgi ctrl, PLAP activator, Ecoli WT expand)
CCC1CCCCN1c1nc(-c2cccc(OC)c2O)nc2ccccc12 (stereo not drawn)	PostGolgi ctrl 41
COc1ccc(Nc2nc(Cl)nc(NCc3ccco3)n2)c(OC)c1	none (no result: tolC growth inh, HePTP inhibitor)
COc1ccc(CCNC(=O)c2ccncc2)cc1OC	none
Cc1onc(-c2ccccc2Cl)c1C(=O)Nc1nnc(-c2ccc(Cl)cc2Cl)s1	none (no result: tolC growth inh, HePTP inhibitor)
COc1cccc(COc2nc3c(c(=O)n(C)c(=O)n3C)n2C)c1	none
CC(C)c1ccc(N2C(=O)CSC23C(=O)N2CCCc4cccc3c42)cc1 (stereo not drawn)	none (no result: tolC growth inh, HePTP inhibitor)
CCOc1cccc(C(=O)NC(=S)Nc2ccc(N3CCCC3)cc2)c1	none (no result: tolC growth inh, HePTP inhibitor)
Cc1nc(SCC(=O)N2CCOCC2)c2ccsc2n1	none
CCn1c(N2CCN(C(=O)C34CC5CC(CC(C5)C3)C4)CC2)nc2ccccc21	tolC growth inh 65
Cc1cc(C)n(CC(O)Cn2c3ccc(Cl)cc3c3cc(Cl)ccc32)c(=O)n1 (stereo not drawn)	PostGolgi yeast 99, PostGolgi ctrl 99 (no result: tolC growth inh, HePTP inhibitor)
Cc1cc(C)c(N2C(=O)NC(=O)/C(=C/c3ccc([N+](=O)[O-])o3)C2=O)c(C)c1	HePTP inhibitor 76.4 (no result: tolC growth inh, PostGolgi yeast, PostGolgi ctrl, PLAP activator, Ecoli WT expand)
Fc1ccc(Br)cc1C1C=C(c2ccc(Br)s2)Nc2ncnn21 (stereo not drawn)	tolC growth inh 69
CCOc1ccc(C(=O)Nc2c(C(N)=O)oc3ccccc23)cc1	none (no result: PLAP activator, HePTP inhibitor)
O=C(NCc1ccco1)C1CCN(c2nc3ccccc3n2Cc2ccccc2F)CC1	none (no result: tolC growth inh, HePTP inhibitor)
Cc1nc(SCc2cccc(Oc3ccccc3)c2)n[nH]1	PostGolgi ctrl 36 (no result: tolC growth inh, HePTP inhibitor)
Cc1ccc2nc(NC(=O)CCn3c(=O)sc4ccccc43)sc2c1	PostGolgi ctrl 70 (no result: tolC growth inh, HePTP inhibitor)
COc1ccccc1OCCCCN1CCN(c2ccccc2OC)CC1	PLAP activator 2.2 (no result: tolC growth inh, HePTP inhibitor)
COc1ccc(C(=O)/C=C/c2cn(Cc3ccccc3)c3ccccc23)cc1	none (no result: tolC growth inh, PostGolgi yeast, PostGolgi ctrl, PLAP activator, Ecoli WT expand)
